Screens as filed in PubChem BioAssay.
ABCG2 block: inhibitors of human ABCG2 transporter, ABCB1 counter-screen; hit rate 0.1% among 190,000; IgMXP3 cells, JC-1 efflux, flow cytometry; Q9UNQ0; inhibition, % at 6.6 µM; AID 1325;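 active means inhibition above 80%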;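 further: 0% = DMSO and 100% = nicardipine control wells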
Target sequence (Q9UNQ0 whole entry, looked up): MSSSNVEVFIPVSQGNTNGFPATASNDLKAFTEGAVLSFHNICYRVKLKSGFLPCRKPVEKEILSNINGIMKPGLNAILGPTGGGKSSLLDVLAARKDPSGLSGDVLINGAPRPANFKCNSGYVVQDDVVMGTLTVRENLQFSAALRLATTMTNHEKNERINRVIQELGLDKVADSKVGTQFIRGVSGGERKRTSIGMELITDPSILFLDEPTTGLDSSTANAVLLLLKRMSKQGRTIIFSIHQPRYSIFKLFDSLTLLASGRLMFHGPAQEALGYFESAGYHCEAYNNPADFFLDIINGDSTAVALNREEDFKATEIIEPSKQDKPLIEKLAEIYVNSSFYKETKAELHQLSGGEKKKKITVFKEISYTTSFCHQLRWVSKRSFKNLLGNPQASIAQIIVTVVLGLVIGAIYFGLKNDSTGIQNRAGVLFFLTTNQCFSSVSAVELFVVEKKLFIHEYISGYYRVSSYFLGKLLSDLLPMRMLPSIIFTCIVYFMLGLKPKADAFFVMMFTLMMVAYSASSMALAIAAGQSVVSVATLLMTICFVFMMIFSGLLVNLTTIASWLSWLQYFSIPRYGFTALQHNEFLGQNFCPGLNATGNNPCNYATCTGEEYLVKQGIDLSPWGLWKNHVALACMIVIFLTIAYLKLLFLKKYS
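Assay system – ABCG2 IgMXP3 and barcoded ABCB1 CCRF-Adr cell mix · Input – 3 million cells/mL in well · Reagent – JC-1 fluorescent substrate · Compound – single test compound dose, 6.6 µM final · Timing – 10 min exposure at 25 °C with rotation, no wash · Detection – flow cytometry of retained JC-1 fluorescence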
Ins promoter up: MIN6 insulin promoter up-regulation | MIN6 insulin promoter-GFP reporter, high-content imaging; hits give high values | z-score at 5 µM | hit rate 0.3% among 190,000;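 active means z-score above 3 at 5 µM with at least 500 cells counted in the well; inconclusive means wells under 500 cells, flagged as cytotoxic or low count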
Autophagy HCS: autophagy modulation, high-content screen | calls only at 10 µM (by protocol) | MEF GFP-LC3 puncta imaging; test concentration mostly 10 µM | AID 463193 | hit rate 0.98% among 190,000;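 active means percentage of spot-positive cells more than 3 SD above its plate mean, without a fluorescence outlier flag or 80% toxicity; inconclusive means no clear call, values can overlap the other calls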;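 further: spot-positive cell cutoff set from DMSO-treated cells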
sdo1 growth: compounds rescuing growth of sdo1-depleted yeast, bone marrow failure model | z-score at 10 µM | hit rate 0.21% among 140,000 | S. cerevisiae sdo1-depleted JHY4D growth rescue, OD600 30 h; hits give high values; pdr5 snq2 efflux-pump mutant strain | AID 817;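 active means z-score above 3 at both the 24 hr and the 30 hr optical density reads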;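 further: z-score against mean and SD of all compound wells on the same plate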
ABCB1 inh: inhibitors of human ABCB1 transporter, ABCG2 counter-screen. CCRF-Adr cells, JC-1 efflux, flow cytometry. AID 1326. P08183. hit rate 0.067% among 190,000. inhibition, % at 6.6 µM; in the data active means inhibition above about 40%;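 further: 0% = vehicle and 100% = reference inhibitor; higher value means more JC-1 retained so stronger ABCB1 efflux block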
ROMK primary: modulators of human ROMK potassium channel; AID 1918; hit rate 2% among 130,000; Tet-inducible ROMK, thallium flux fluorescence; actives lie on both sides; B-score at 10 µM;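 active means signal ratio slope over the read window, or its plate-corrected B-score, at least 3 SD from the plate mean, either direction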;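 further: B-score of the F/F0 ratio slope over 7 to 12 s after thallium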
The depositor's hits bear a star; i = inactive; ? = inconclusive; nt = no result given; + = active, no number. Sampled rows, rich in hits. Any-hit rate of the full collection: about 2.3%.

SMILES	ABCG2 block	Ins promoter up	Autophagy HCS	sdo1 growth	ABCB1 inh	ROMK primary
O=C1c2ccccc2-c2nc3ncnn3c(-c3ccccc3)c21	nt	nt	i	nt	nt	nt
N#CC1=C(N)Oc2nc(-c3ccccc3)[nH]c2C1c1cccnc1 (stereo not drawn)	-1	0.52	i	1.1	0	-0.81
CCOc1c(N2CCOCC2)c(=O)c1=O	nt	0.66	nt	nt	nt	0.18
COCCn1nnnc1CN(CCc1ccc(OC)c(OC)c1)Cc1cc2ccc(C)cc2[nH]c1=O	2	-0.06	+	0.61	1	nt
O=C(NC(=S)N1CCCCCC1)c1ccc(Cl)cc1Cl	-4	-0.53	i	nt	-1	7.1*
COc1cc(C=C2C(=O)c3ccccc3C2=O)ccc1O	nt	-0.26	nt	nt	nt	nt
CCOC(=O)c1nnn(-c2nonc2N)c1-c1ccc(OCC)cc1	4	3.8*	i	-0.72	-8	0.082
N=c1sccn1CC(=O)Nc1ccccc1Sc1ccccc1	3	-0.57	i	nt	0	-1.1
Cc1ccc(Cl)cc1N1CCN(C(=O)Cn2ccc3ccccc3c2=O)CC1	1	-0.47	i	-0.92	0	-3.6*
C=C1CCN([C@H](C(=O)NCc2ccc(Cl)cc2)C(C)C)S(=O)(=O)c2ccccc21	nt	0.19	nt	nt	nt	nt
O=[N+]([O-])c1ccc(C2Oc3ccccc3C3CC(c4ccccc4)=NN32)s1 (stereo not drawn)	2	0.69	+	-1.7	0	-0.41
O=C1Nc2ccccc2C1(O)Cc1ccccn1 (stereo not drawn)	nt	-0.1	nt	nt	nt	-0.4
CCOc1cccc2cc(-c3nnc(NCc4ccc5c(c4)OCO5)s3)c(=O)oc12	2	0.6	+	-1.9	0	nt
CSc1nsc2nc(=O)c(/C=C3\C(C)=Nc4ccc(C)cc43)c(N)n12	-2	-0.1	i	nt	0	0.51
Cc1ccc(N=Cc2c(O)n(-c3ccc4c(c3)OCO4)c(=O)c3ccccc23)cc1	15	nt	+	-1.4	2	2.2
Cc1cccc(CN2CCN(C(=O)c3ccccc3F)CC2)c1	2	0.46	i	1.3	1	6.2*
NC(=O)C[n+]1ccc(/C=N/O)cc1	-1	0.22	+	nt	-1	0.32
O=C(COc1ccccc1-c1ccccc1)N/N=C/c1cccc2ccccc12	5	-2.1	+	-0.63	1	0.47
COC(=O)CSc1nccc(C)n1	0	0.44	i	nt	0	1.4
Cc1sc2nc[nH]c(=S)c2c1-c1ccccc1	9	-0.15	i	nt	2	6.4*
Cc1noc(/C=C/c2ccc(-c3ccccc3Cl)o2)c1[N+](=O)[O-]	15	nt	+	-0.62	9	nt
CC(C)N(C(=O)C[n+]1ccc(/C=N/O)cc1)C(C)C	2	nt	i	1.9	0	-0.01
CC1=NOC(=O)/C1=C\c1ccc(-c2cccc(Cl)c2)o1	-2	0.7	i	-1.6	-1	nt
O=C(O)CC12CSc3[nH]c(=O)sc3C1c1ccccc1OC2=O (stereo not drawn)	-4	3.2*	i	0.37	-3	nt
CCOCCCNC(=O)c1cc(C)nn1-c1ccccc1	1	-0.94	i	0.13	0	nt
SMILES	ABCG2 block	Ins promoter up	Autophagy HCS	sdo1 growth	ABCB1 inh	ROMK primary
COc1ccc(C)cc1NC(=O)c1ccccc1NS(=O)(=O)c1ccc(Cl)s1	28	-0.3	i	nt	1	-3.7*
CCOc1ccc(C2C(C(=O)c3cccs3)=C(O)C(=O)N2Cc2cccnc2)cc1OC (stereo not drawn)	2	nt	i	nt	1	0.024
O=C(NCCN1CCCCC1)c1ccc(Oc2cc(Cl)cc(Cl)c2)o1	nt	-0.53	nt	nt	nt	nt
O=C(Cc1ccc([N+](=O)[O-])cc1)N1CCCCCC1	1	0.08	i	nt	1	-0.94
CC(=O)Nc1nc(-c2ccc(Cl)cc2)ns1	0	-0.01	+	0.31	0	0.054
Nc1nc2c(Cl)ccc(Cl)c2s1	5	nt	i	nt	2	-0.63
Cc1cc(NC(=S)N(CCCN2CCN(C)CC2)Cc2ccco2)ccc1Cl	1	2.2	+	nt	1	-0.41
Cc1cccc[n+]1CC(=O)N1c2ccccc2Sc2ccccc21	2	-0.29	i	nt	0	0.24
Cc1ccc(C(=O)N[C@@H](C)CN2C3=NC[C@H](C(C)C)N3C[C@H]2Cc2ccc(O)cc2)cc1Br	1	-0.36	+	nt	1	nt
CC(=O)C1=C(C)NC(SCC(=O)c2ccc(Cl)cc2)=C(C#N)C1c1ccco1 (stereo not drawn)	46	1.1	+	-1.6	3	-0.0075
CCN(CCNC(=O)Nc1ccc(Cl)cc1)c1ccccc1	4	1.5	+	-1.5	0	nt
O=[N+]([O-])c1ccc(-c2nc(-c3cccs3)c(-c3cccs3)[nH]2)cc1	4	nt	+	-1.6	2	nt
CCN1CCN(CC(=O)N2N=C(c3cccs3)CC2c2ccc(C)cc2)C(=O)C1=O (stereo not drawn)	0	0.71	i	nt	1	nt
COc1ccc(-c2c(C#N)c(N)nc3sc(C(=O)c4ccc(C)cc4)c(N)c23)cc1	-5	0.19	+	-0.4	-1	nt
CCC(C)(C(=O)NC1CCCC1)N(Cc1cccs1)C(=O)Cc1cccs1 (stereo not drawn)	2	-0.87	i	-1.3	1	1.1
CN1/C(=C\C=C2/SC(=S)N(CC(=O)O)C2=O)C(C)(C)c2ccccc21	-1	-0.25	i	nt	0	nt
O=C(C[n+]1ccc(/C=C/c2ccccc2)cc1)c1ccc2c(c1)OCCO2	nt	-1.3	nt	nt	nt	nt
CNC(=S)N/N=C1\C(=O)c2cccc3cccc1c23	-1	1.1	+	-0.06	0	nt
Cc1nn(C)c(C(=O)Sc2ccccc2)c1[N+](=O)[O-]	nt	-0.03	nt	nt	nt	-1.9
CCOc1c(Cl)cc(CNCC(C)C)cc1OC	1	nt	i	2.6	0	-0.31
CCOC(=O)/C=c1\s/c(=C\c2sccc2C)c(=O)n1CC(=O)NCc1ccc(C)cc1	-8	-0.2	+	nt	-1	-0.69
Cc1ccc(C(c2nnnn2Cc2cccs2)N2CCN(Cc3ccc4c(c3)OCO4)CC2)cc1 (stereo not drawn)	1	-1.2	i	-2	1	-2.1*
COc1cccc(OC)c1OCCN(C)C	0	4*	i	1	0	0.25
O=C(NCc1cccnc1)c1cccc(F)c1	0	-0.46	+	1.1	0	0.49
